Assay results: paper PMC10985026 (Acta Pharmaceutica Sinica. B, 2023)
Where two headings read alike, the source gives them in different places.

Experiments:
[1] = system: 4T1 (breast cancer) cells; test: MTT cytotoxicity assay, 4T1; assay type: cell-based, murine; settings: 48 h, read-out: IC50 4T1
[2] = system: B16F10 (melanoma) cells; test: MTT cytotoxicity assay, B16F10; assay type: cell-based, murine; settings: read-out: IC50 B16F10
Procedure, shortened: (§1)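 Cells were cultured in DMEM/RPMI-1640/MEM with 10% FBS and 1% penicillin–streptomycin at 37 °C, 5% CO2; Renca medium also had 1 mmol/L sodium pyruvate and 2 mmol/L L-glutamine. Cells at about 50% confluence in 96-well plates were exposed to a concentration series for 48 h (DMSO vehicle). MTT was added for 4 h at 37 °C, formazan dissolved in DMSO, and absorbance read on a plate reader. Results are mean ± SD.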

[3] = system: Renca (kidney cancer) cells; test: MTT cytotoxicity assay, Renca; assay type: cell-based, murine; settings: 48 h, read-out: IC50 Renca
Procedure, shortened: as §1

[4] = system: HUVEC; test: MTT cytotoxicity assay, HUVEC; assay type: cell-based, human; settings: 48 h, read-out: IC50 HUVEC
Procedure, shortened: as §1

[5] = system: L-929; test: MTT cytotoxicity assay, L-929; assay type: cell-based, murine; settings: read-out: IC50 L-929
Procedure, shortened: as §1

[6] = system: NLRP3 inflammasome; test: Western blot of NLRP3; assay type: cell-based, murine; settings: 4T1, 2 μmol/L, 24 h, compared to control group
Procedure, shortened: (§2)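 4T1 cells at about 70% confluence in 6-well plates were treated 24 h with test compound or DMSO vehicle. Protein was extracted in RIPA buffer with PMSF and phosphatase inhibitors, immunoblotted, and detected by enhanced chemiluminescence imaging. Sam50/COX II blots: n = 3.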

[7] = system: 4T1 subcutaneous tumor; test: Anti-tumor effect in vivo, 4T1 subcutaneous tumor model; set-up: species or system BALB/c mouse; settings: 4T1-bearing BALB/c mice, after 27 days
Procedure, shortened: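 Subcutaneous 4T1 tumours were grown in female BALB/c mice (6–8 weeks, 18–20 g). At about 50 mm3 on day 7, mice were randomised to five groups: PBS, each parent drug alone, the parent drugs combined, or test compound. Dosing was i.v. every two days, with body weight and tumour volume measured regularly. Main organs and blood were collected at study end for safety assessment.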

[8] = system: Sam50 and COX II; test: Western blot of Sam50 and COX II; assay type: cell-based, murine; settings: 4T1, 2 μmol/L, 24 h
Procedure, shortened: as §2

[9] = MTT, mean ± SD of three experiments
[10] = MTT, 48 h, mean ± SD of three experiments

`CC(=O)Nc1ccc(O)cc1` [APAP, Acetaminophen] was tested, and the IC50 ([1]; Mus musculus) was > 100 µM, the IC50 ([2]; Mus musculus, B16-F10, 48 h) was > 100 µM and the IC50 ([3]; Mus musculus, Renca) was > 100 µM. For the same compound, the IC50 ([4]; Homo sapiens, HUVEC) was > 100 µM, the IC50 ([5]; Mus musculus, L929, 48 h) was 73.3 ± 0.88 µM and the “NLRP3 inflammasome expression upregulation” value [6] was “approximately 1.2 fold”. The “relative tumor volume versus PBS group” value [7] was “no significant difference” and the “protein concentrations of Sam50 and COX II” value [8] was “significantly downregulated”.

In the case of `O=C1[O][Pt]2([NH][C@@H]3CCCC[C@H]3[NH]2)[O]C1=O` [Oxa, Oxaliplatin], the IC50 [1, 9] is reported as 13.4 ± 0.66 µM, the IC50 [2, 10] is reported as 25.9 ± 0.96 µM and the IC50 [3, 9] is reported as > 100 µM. For the same compound, the IC50 [4, 9] was 32.5 ± 2.01 µM, the IC50 [5, 10] was 44.6 ± 0.93 µM and the “relative tumor volume versus PBS group” value [7] was “no significant difference”. The “protein concentrations of Sam50 and COX II” value [8] was “no significant effect”.
